Measurements: PMC3065194 (Biochemical and biophysical research communications, 2010)

How the values were obtained:
integrin CD11a/CD18 = details: related integrin CD11a/CD18; cited from earlier work
integrin CD11b/CD18 = integrin CD11b/CD18 (Mus musculus, UniProt P05555+P11835); experiment: Neutrophil adhesion assay; format: cell-based; details: WT B6 mouse neutrophils, Figure 3B
Outline: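 Peritoneal neutrophils were isolated from thioglycollate-stimulated 8–10-week-old WT B6 mice and suspended in TBS with 0.5% gelatin in ligand-coated wells. Cells were incubated 10 min at 37°C with 5 μM test compound plus agonist, either Mn²⁺ (0.1 mM) or PMA (15 nM). Plates were inverted 30 min at room temperature to remove non-adherent cells. Adherent cells were counted by imaging microscopy, in triplicate wells.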

Sequence of integrin CD11b/CD18 (P05555 17-1153): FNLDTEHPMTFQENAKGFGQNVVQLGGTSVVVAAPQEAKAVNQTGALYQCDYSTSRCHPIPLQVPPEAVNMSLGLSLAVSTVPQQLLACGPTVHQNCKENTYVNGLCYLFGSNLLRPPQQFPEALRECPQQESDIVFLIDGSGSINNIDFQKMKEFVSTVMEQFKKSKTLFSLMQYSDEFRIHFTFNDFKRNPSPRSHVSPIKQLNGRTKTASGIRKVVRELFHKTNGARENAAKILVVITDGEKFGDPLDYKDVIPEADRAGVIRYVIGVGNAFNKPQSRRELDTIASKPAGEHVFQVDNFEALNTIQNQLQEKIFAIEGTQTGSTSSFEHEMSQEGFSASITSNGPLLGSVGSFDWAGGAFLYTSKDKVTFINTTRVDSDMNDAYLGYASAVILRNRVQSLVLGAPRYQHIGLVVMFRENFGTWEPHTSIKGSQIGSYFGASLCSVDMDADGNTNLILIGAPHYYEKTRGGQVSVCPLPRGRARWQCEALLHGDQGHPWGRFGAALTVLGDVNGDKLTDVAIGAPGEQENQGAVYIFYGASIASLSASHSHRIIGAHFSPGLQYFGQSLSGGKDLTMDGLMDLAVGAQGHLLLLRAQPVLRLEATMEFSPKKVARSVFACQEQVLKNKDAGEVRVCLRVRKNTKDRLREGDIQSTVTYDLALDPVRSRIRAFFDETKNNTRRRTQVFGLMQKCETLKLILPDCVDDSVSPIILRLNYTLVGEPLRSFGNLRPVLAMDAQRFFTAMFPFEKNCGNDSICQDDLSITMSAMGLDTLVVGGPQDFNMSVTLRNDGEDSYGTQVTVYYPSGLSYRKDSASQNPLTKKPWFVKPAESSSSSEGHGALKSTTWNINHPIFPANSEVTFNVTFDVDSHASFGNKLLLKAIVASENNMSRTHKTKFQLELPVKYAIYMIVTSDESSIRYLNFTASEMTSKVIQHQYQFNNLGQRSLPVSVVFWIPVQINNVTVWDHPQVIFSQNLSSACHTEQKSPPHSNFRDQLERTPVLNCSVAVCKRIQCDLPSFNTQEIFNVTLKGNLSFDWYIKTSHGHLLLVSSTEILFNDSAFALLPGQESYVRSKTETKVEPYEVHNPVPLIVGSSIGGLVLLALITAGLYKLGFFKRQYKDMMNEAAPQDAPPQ
Sequence of integrin CD11b/CD18 (P11835 24-771): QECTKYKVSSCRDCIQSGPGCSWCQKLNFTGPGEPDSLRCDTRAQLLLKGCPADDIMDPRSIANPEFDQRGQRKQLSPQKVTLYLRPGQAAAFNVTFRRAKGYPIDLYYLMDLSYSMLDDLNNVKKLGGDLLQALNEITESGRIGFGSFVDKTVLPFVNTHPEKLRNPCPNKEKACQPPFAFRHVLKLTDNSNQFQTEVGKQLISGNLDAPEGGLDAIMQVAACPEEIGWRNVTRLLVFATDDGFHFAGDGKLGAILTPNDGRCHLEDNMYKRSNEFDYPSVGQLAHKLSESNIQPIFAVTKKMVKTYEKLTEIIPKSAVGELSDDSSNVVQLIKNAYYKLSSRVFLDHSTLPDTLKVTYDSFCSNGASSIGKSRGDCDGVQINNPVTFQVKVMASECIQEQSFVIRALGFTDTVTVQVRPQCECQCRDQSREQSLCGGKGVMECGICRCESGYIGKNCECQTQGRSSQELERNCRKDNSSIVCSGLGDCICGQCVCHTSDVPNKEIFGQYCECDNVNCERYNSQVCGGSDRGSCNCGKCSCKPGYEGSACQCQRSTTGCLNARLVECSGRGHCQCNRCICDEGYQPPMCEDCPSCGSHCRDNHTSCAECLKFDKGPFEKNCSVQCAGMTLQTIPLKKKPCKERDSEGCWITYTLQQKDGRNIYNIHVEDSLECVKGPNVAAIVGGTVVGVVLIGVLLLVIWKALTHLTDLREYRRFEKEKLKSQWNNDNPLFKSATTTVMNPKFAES

Structure (SMILES)	IC50 (integrin CD11a/CD18)	neutrophil adhesion to Fg on integrin activation by agonist (integrin CD11b/CD18)
CC[C@H](C)C(=O)O[C@H]1C[C@@H](C)C=C2C=C[C@H](C)[C@H](CC[C@@H]3C[C@@H](O)CC(=O)O3)[C@H]21 [lovastatin]	25 µM	
CCCCCCCCCCCCCC(=O)O[C@@H]1[C@@H](C)[C@@]2(O)[C@@H](C=C(CO)C[C@]3(O)C(=O)C(C)=C[C@@H]23)[C@@H]2C(C)(C)[C@]12OC(C)=O [PMA, phorbol 12-myristate 13-acetate]		dramatic increase
